1 molecule from ChEMBL document CHEMBL1122008, “Lipophilic 5'-(alkyl phosphate) esters of 1-beta-D-arabinofuranosylcytosine and its N4-acyl and 2,2'-anhydro-3'-O-acyl derivatives as potential prodrugs” (1982) can be followed below.

Type in all cases: functional
Assay [1] relates to Mus musculus. The assay can be described thus: Antitumor activity against L1210 leukemia in mice (Average weight per mouse on day 1.) at the dose of 500 mg/kg. Summed up:
(§1)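 Male B6D2F1J mice (5–9 per group) received 10^5 L1210 cells i.p. on day 0 and drug from day 1, given qd×5 or q4d(2,6). Vehicles were sterile water, 0.05 M potassium phosphate pH 7.4, or 0.4% Tween 80/0.5% CMC/0.9% benzyl alcohol/0.9% saline. Read-out is average body weight per mouse (g) on day 1.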

For assay [2], the system named is Mus musculus. The assay can be described thus: Antitumor activity against L1210/ara-C leukemia in mice (Average weight per mouse on day 1.) at the dose of 1000 mg/kg. Summed up: (§2)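 Male B6D2F1J mice, groups of 5–9, inoculated ip with 10^5 L1210/ara-C cells on day 0. Dosing began day 1 on a qd×5 or q4d(2,6) schedule. Ara-C was given in sterile water, the n-butyl phosphate ester in 0.05 M pH 7.4 potassium phosphate buffer, and others as suspensions in 0.4% Tween 80/0.5% CMC/0.9% benzyl alcohol/0.9% saline. Mice were weighed on days 1 and 7; 7-day change given in g and %.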

Assay [3] concerns Mus musculus. The assay can be described thus: Antitumor activity against L1210/ara-C leukemia in mice (Percent increase in life span.) at the dose of 1000 mg/kg. Summed up: (§3)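 Same protocol as the L1210 assay, but with 10^5 kinase-deficient L1210/ara-C cells inoculated ip into male B6D2F1J mice (groups of 5–9) on day 0. Treatment begins day 1, qd×5 or q4d(2,6). %ILS = (T/C − 1)×100 using median survival times of treated and control groups. Body weight recorded days 1 and 7.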

In assay [4] the test system is Mus musculus. The assay can be described thus: Antitumor activity against L1210/ara-C leukemia in mice (Average 7-day weight change) at the dose of 1000 mg/kg. Summed up:
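Male B6D2F1J mice (5–9 per group) were given 10^5 L1210/ara-C cells i.p. on day 0, with treatment from day 1 on qd×5 or q4d(2,6). Vehicles were sterile water, pH 7.4 0.05 M phosphate buffer, or a Tween 80/CMC/benzyl alcohol saline suspension. Weights were taken on days 1 and 7; change is expressed in g/mouse and as a percentage.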

Assay [5] concerns Mus musculus. The assay can be described thus: Antitumor activity against L1210 leukemia in mice (Average 7-day weight change (%)) at the dose of 250 mg/kg. Summed up:
(§4)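 Male B6D2F1J mice, groups of five to nine, inoculated ip with 10^5 L1210 cells on day 0. Drug treatment started day 1 on qd×5 or q4d(2,6) schedule. Vehicles: ara-C in sterile water; the n-butyl phosphate ester in 0.05 M pH 7.4 potassium phosphate buffer; others as suspensions in 0.4% Tween 80/0.5% low-density CMC/0.9% benzyl alcohol/0.9% saline. Mice weighed days 1 and 7; 7-day weight change given as g/mouse and %.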

Assay [6] deals with Mus musculus. Nature of the assay: Antitumor activity against L1210 leukemia in mice (Average weight per mouse on day 1.) at the dose of 1000 mg/kg. Summed up: as §1
Assay [7] deals with Mus musculus. The assay can be described thus: Antitumor activity against L1210/ara-C leukemia in mice (Percent increase in life span.) at the dose of 50 mg/kg. Summed up: as §3
For assay [8], the system named is Mus musculus. Nature of the assay: Antitumor activity against L1210 leukemia in mice (Average 7-day weight change (%)) at the dose of 500 mg/kg. Summed up: as §4
The subject of assay [9] is Mus musculus. Nature of the assay: Antitumor activity against L1210 leukemia in mice (Average weight per mouse on day 1.) at the dose of 100 mg/kg. Summed up: as §1
Assay [10] deals with Mus musculus. Nature of the assay: Antitumor activity against L1210/ara-C leukemia in mice (Average weight per mouse on day 1.) at the dose of 100 mg/kg. Summed up: as §2
Assay [11] has as its system Mus musculus. Nature of the assay: Antitumor activity against L1210 leukemia in mice (Average 7-day weight change) at the dose of 100 mg/kg. Summed up: as §4
The test system of assay [12] is Mus musculus. Nature of the assay: Antitumor activity against L1210 leukemia in mice (Average 7-day weight change (%)) at the dose of 100 mg/kg. Summed up:
as §4

Assay [13] deals with Mus musculus. Nature of the assay: Antitumor activity against L1210 leukemia in mice (Percent increase in life span.) at the dose of 100 mg/kg. Summed up: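 Male B6D2F1J mice, groups of 5–9, inoculated ip with 10^5 L1210 cells on day 0. Dosing starts day 1 on a qd×5 or q4d(2,6) schedule. Vehicles are sterile water, pH 7.4 0.05 M potassium phosphate buffer, or 0.4% Tween 80/0.5% CMC/0.9% benzyl alcohol/0.9% saline. %ILS = (T/C − 1)×100 from median survival. Weights taken days 1 and 7.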

By ILS is commonly meant how much longer treated animals lived than controls. `Nc1ccn([C@@H]2O[C@H](CO)[C@@H](O)[C@@H]2O)c(=O)n1` [CYTARABINE]: the Average weight in the assay with Mus musculus [1] is 22.6 g mouse-1; in the assay with Mus musculus [2] it was 22 g mouse-1; in the assay with Mus musculus [6], 24 g mouse-1; in the assay with Mus musculus [9] it was 22.4 g mouse-1; in the assay with Mus musculus [10], 24 g mouse-1. For the same molecule, the ILS at 1000 mg/kg with Mus musculus [3] worked out at 0%. Also, the Weight change is given as 2.4 g mouse-1 in the assay on Mus musculus [4]; 7% in the assay with Mus musculus [5]; 2% in the assay on Mus musculus [8]; -1 g mouse-1 in the assay with Mus musculus [11]; -5% with Mus musculus [12]. For the same molecule, in the assay on Mus musculus [7], the increase in life span (ILS) at 50 mg/kg is 0%. In addition, the ILS at 100 mg/kg with Mus musculus [13] is 100%.
